We go through eleven compounds from ChEMBL document CHEMBL4219092, “Design and synthesis of 1-(1-benzothiophen-7-yl)-1H-pyrazole, a novel series of G protein-coupled receptor 52 (GPR52) agonists” (Bioorg Med Chem, 2018).

The nature of series [1]: Aqueous solubility of the compound at pH 6.8 by HPLC analysis. Type of series: physicochemical. Summed up: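 Compound from DMSO stock was added to aqueous buffer at pH 6.8 (JP 15th edition second disintegration fluid) and incubated. Precipitate was removed by filter-plate filtration, and the dissolved compound in the filtrate was quantified by HPLC.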
In series [2] the target is T1, G-protein coupled receptor 52 (Homo sapiens, UniProt Q9Y2T5). As to the kind of experiment: Agonist activity at human GPR52 expressed in CHO cells assessed as increase in cAMP level after 30 mins by AlphaScreen assay relative to N-(2-hydroxyethyl)-3-[2-[3-(trifluoromethyl)benzyl]-1-benzofuran-4-yl]benzamide. It is filed as functional, cell-based. Summed up:
(§1)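 CHO cells stably expressing human GPR52 (10,000 cells) were incubated with compound for 30 min at 37°C in HBSS with 5 mM HEPES pH 7.6, 0.5% BSA, 100 μM IBMX and 100 μM Ro20-1724. Anti-cAMP acceptor beads and biotinylated cAMP donor beads were then added, with overnight incubation at room temperature, and AlphaScreen was read. EC50 comes from mean curves (n=2-4) relative to the 50% response of 1 μM of a benzofuran reference agonist. Emax is expressed relative to that reference.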
(Cyclic AMP is a second messenger, typically raised through Gs and lowered through Gi signalling.)

Series [3] deals with T1, G-protein coupled receptor 52. The series is described as follows: Agonist activity at human GPR52 expressed in CHO cells assessed as increase in cAMP level after 30 mins by AlphaScreen assay. Type of series: functional, cell-based. Summed up: as §1
For series [4], the system named is Mus musculus. As to the kind of experiment: Reversal of methamphetamine-induced hyperlocomotion in ICR mouse at 0.3 mg/kg, po pretreated 60 mins post habituation followed by methamphetamine injection after 60 mins measured for 150 mins. Type of series: functional, organism-based. Summed up:
(§2)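 Male ICR mice (7-8 weeks) were placed individually in locomotor monitors and habituated for 60 min. Drug was then given p.o. (test agent 10 or 30 mg/kg; haloperidol 0.3 mg/kg). Methamphetamine 2 mg/kg s.c. was injected 60 min later, and activity counts were recorded for 150 min after drug dosing. Data are mean ± S.E.M., n=6-7 per group, analysed by Williams' test against vehicle+MAP.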

The test system of series [5] is Mus musculus. As to the kind of experiment: Reversal of methamphetamine-induced hyperlocomotion in po dosed ICR mouse pretreated 60 mins post habituation followed by methamphetamine injection after 60 mins measured for 150 mins. Type of series: functional, organism-based. An outline of the steps:
as §2

Series [6] is described as follows: Protein binding in mouse plasma at 1 uM. It is filed as ADME, cell-free. The settings on record: read-out: PPB (converted).
Series [7] is described as follows: Oral bioavailability in ICR mouse at 1 mg/kg administered as cassette dose by LC-MS/MS analysis. The conditions noted are these: in vivo. It is filed as ADME, organism-based. Summed up: (§3)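 Male ICR mice (n=3), cassette dosing at 0.1 mg/kg i.v. or 1 mg/kg p.o. Blood was collected and centrifuged to plasma. Plasma was deproteinized and centrifuged, and the supernatant was analysed by LC/MS/MS. AUC covers 0 to 8 h. Values are averages of 3 mice.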

The nature of series [8]: Cmax in ICR mouse at 0.1 mg/kg, iv and 1 mg/kg, po administered as cassette dose by LC-MS/MS analysis. It is filed as ADME, organism-based. The settings on record: in vivo. An outline of the steps: as §3
Series [9] has as its system Mus musculus. As to the kind of experiment: Toxicity in ICR mouse assessed as general malaise at 10 and 30 mg/kg, po measured over 60 mins. The conditions noted are these: in vivo, 1 h. It is filed as organism-based.
Series [10] has as its system MDR. The series is described as follows: Substrate activity at MDR (unknown origin) assessed as efflux ratio. It is filed as ADME. The settings on record: human, not told.
In series [11] the test system is Mus musculus. The series is described as follows: Toxicity in ICR mouse assessed as sedation at 10 and 30 mg/kg, po measured over 60 mins. Type of series: organism-based. The settings on record: in vivo, 1 h.
Series [12] can be described thus: AUC (0 to 8 hrs) in ICR mouse at 1 mg/kg, po administered as cassette dose by LC-MS/MS analysis. The conditions noted are these: in vivo. Type of series: ADME, organism-based. The arrangement: time < 8 hr, dose 1 mg/kg, route oral. Summed up: as §3
Series [13] is described as follows: Tmax in ICR mouse at 0.1 mg/kg, iv and 1 mg/kg, po administered as cassette dose by LC-MS/MS analysis. The conditions noted are these: in vivo. It is filed as ADME, organism-based. Summed up: as §3
Series [14] is described as follows: Total clearance in ICR mouse at 0.1 mg/kg, iv and 1 mg/kg, po administered as cassette dose by LC-MS/MS analysis. Type of series: ADME, organism-based. The settings on record: in vivo. An outline of the steps: as §3

≈ marks a conversion by molar mass, not a printed value. Calls of active or inactive are those of the source. The calls are words filed in the database; no cut-off is given here.

T1 sequence (Q9Y2T5 whole entry): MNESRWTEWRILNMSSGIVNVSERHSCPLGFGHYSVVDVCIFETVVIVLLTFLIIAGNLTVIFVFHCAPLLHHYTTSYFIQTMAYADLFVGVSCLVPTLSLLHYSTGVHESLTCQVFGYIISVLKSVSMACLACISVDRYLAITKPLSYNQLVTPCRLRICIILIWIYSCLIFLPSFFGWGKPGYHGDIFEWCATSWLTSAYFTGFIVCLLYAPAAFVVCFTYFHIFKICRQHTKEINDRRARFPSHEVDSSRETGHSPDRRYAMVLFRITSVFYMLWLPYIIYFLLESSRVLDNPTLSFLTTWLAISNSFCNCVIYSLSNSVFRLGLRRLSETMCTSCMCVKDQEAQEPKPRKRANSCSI

Turning to `COCCNC(=O)c1cnn(-c2cccc3cc(Cc4cccc(C(F)(F)F)c4)sc23)c1`, in series [1], the solubility (commonly the dissolved amount per volume that the medium holds) was < 0.08 µg/mL. In addition, in series [2], the Emax (usually the maximal effect, on the per cent scale that the assay sets) is 81%. Also, the EC50 – broadly, the concentration at which the effect is half-maximal – in [3] came to 62 nM.

As for `COCCNC(=O)c1cnn(-c2cccc3cc(Cc4cccc(C(F)(F)F)c4)sc23)c1C`, in series [1], the solubility was 1.3 µg/mL (≈ 2.75 µM). The Emax in series [2] came to 84%. For the same compound, the concentration giving a half-maximal response (EC50) in series [3] turned out to be 62 nM.

As to `O=C(CCCN1CCC(O)(c2ccc(Cl)cc2)CC1)c1ccc(F)cc1`, the result in series [4] was Active.

On to `Cc1c(C(=O)NCCO)c(CO)nn1-c1cccc2cc(Cc3cccc(C(F)(F)F)c3)sc12`, for which the concentration in solution in [1] (solubility) came to 18 µg/mL (≈ 36.8 µM). Moreover, in series [2], the Emax came out at 96%. Also, in series [3], the concentration giving a half-maximal response (EC50) came out at 146 nM.

Turning to `Cc1nn(-c2cccc3cc(Cc4cccc(C(F)(F)F)c4)sc23)c(CO)c1C(=O)NCCO`, the Activity entry is “Dose-dependent effect” in series [5], “Non-Toxic” in [9] and “Non-Toxic” in series [11]. In series [6], the fraction unbound at 1 µM is 0.02. Moreover, the bioavailability – broadly, dose-corrected exposure relative to a reference, in per cent – in [7] is 29.9%. Further, the Cmax (in general, the highest concentration seen after dosing) in [8] is 83 ng/mL. In series [10], the efflux ratio (usually a quotient of directional permeabilities that is used to spot active efflux) came out at 1.7. Further, the concentration in solution in [1] (solubility) came to 21 µg/mL (≈ 42.9 µM). In addition, the AUC(0-t) (in general, exposure summed from dosing to a finite time, without extrapolation to infinity) at 8 h in series [12] amounted to 406 ng·h/mL. In [13], the time to peak (Tmax) (commonly the time at which the peak concentration occurs) amounted to 1.7 h. In series [14], this compound gave a clearance of 12.4 mL/min/kg. In [2], the maximum response (Emax) was 103%. The concentration giving a half-maximal response (EC50) in [3] was 21 nM.

Take `O=C(NCCO)c1cnn(-c2cccc3cc(Cc4cccc(C(F)(F)F)c4)sc23)c1`: the solubility in series [1] is < 0.09 µg/mL. The Emax in [2] stood at 73%. Further, in series [3], the EC50 was 87 nM.

For the compound `COCCNC(=O)c1cn(-c2cccc3cc(Cc4cccc(C(F)(F)F)c4)sc23)nc1C`, the solubility in [1] was < 0.1 µg/mL. For the same compound, the maximum response (Emax) in series [2] amounted to 89%. Moreover, the half-maximal effective concentration (EC50) in [3] came to 9.6 nM.

In series [1], `COCCNC(=O)c1c(C)nn(-c2cccc3cc(Cc4cccc(C(F)(F)F)c4)sc23)c1C` displayed a solubility of 2.9 µg/mL (≈ 5.95 µM). Moreover, in series [2], the maximal effect (Emax) was determined as 104%. In [3], the concentration giving a half-maximal response (EC50) was 17 nM.

`Cc1nn(-c2cccc3cc(Cc4cccc(C(F)(F)F)c4)sc23)cc1C(=O)NCCO`: the solubility in series [1] is < 0.1 µg/mL. Besides, the Emax in [2] amounted to 102%. Besides, the EC50 in series [3] came to 5.2 nM.

`Cn1nc(-c2cccc3cc(Cc4cccc(C(F)(F)F)c4)sc23)cc1C(=O)NCCO`: the solubility in [1] was < 0.08 µg/mL. Further, the maximal response (Emax) in series [2] amounted to 110%. For the same compound, the concentration giving a half-maximal response (EC50) in series [3] is 45 nM.

In series [1], `Cc1nn(-c2cccc3cc(Cc4cccc(C(F)(F)F)c4)sc23)c(C)c1C(=O)NCCO` gave a solubility of 12 µg/mL (≈ 25.3 µM). Also, the Emax in [2] was determined as 110%. Besides, the concentration for a half-maximal effect (EC50) in [3] turned out to be 15 nM.
